Measured values: ChEMBL document CHEMBL1159063, “Apoptotic activities in closely related styryllactone stereoisomers toward human tumor cell lines: Investigation of synergism of styryllactone-induced apoptosis with TRAIL” (Bioorg Med Chem, 2010)

What was measured:
MCF7 [1] = test: Antiproliferative activity against human MCF7 cells at 250 uM after 48 hrs by SRB assay; format: functional, cell-based; settings: for inhibition at 250 µM: Homo sapiens, MCF7, 48 h
How it was run: (§1)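 Cells grown in RPMI with 10% fetal calf serum at 37 °C, 5% CO2, replated 24 h before use, >90% trypan blue viability. DMSO stocks (1 mg/ml) diluted in medium; 48 h exposure at 37 °C, triplicate wells, concentrations up to 250 µM. Fixed with cold TCA, SRB stained, dye solubilized in 10 mM Tris pH 10.5, A570. Percent inhibition calculated versus untreated cells after subtracting cell-free blanks.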

[2] = Cytotoxicity against human MCF12A cells at 250 uM after 48 hrs by SRB assay; format: cell-based, MCF-12A; settings: read-out: INH; how it was run: as §1
CCRF-CEM [3] = test: Antiproliferative activity against human CEM cells after 48 hrs by SRB assay; format: functional, cell-based; how it was run: as §1
MCF7 [4] = test: Antiproliferative activity against human MCF7 cells after 48 hrs by SRB assay; format: functional, cell-based; how it was run: as §1
CCRF-CEM [5] = test: Antiproliferative activity against human CEM cells at 250 uM after 48 hrs by SRB assay; format: functional; how it was run: as §1
[6] = Cytotoxicity against human MCF12A cells after 48 hrs by SRB assay; format: cell-based, MCF-12A; how it was run: as §1
CCRF-CEM [7] = test: Cytotoxicity against human CEM cells assessed as viable cells at 120 uM after 24 hrs by Annexin-V-FITC and porpidium iodide staining based flow cytometry; format: functional; settings: read-out: Activity
How it was run: (§2)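 CEM cells at 10⁶/ml incubated 24 h at 37 °C with 120 µM agent from fresh DMSO stocks. Cells then washed in ice-cold PBS and taken into binding buffer (10 mM HEPES, 140 mM NaCl, 2.5 mM CaCl2). Annexin V-FITC and PI were added for 15 min in the dark at ambient temperature. Flow cytometry read 520/620 nm, gated on forward scatter to remove debris, counting 10,000 cells. Three experiments.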

CCRF-CEM [8] = test: Cytotoxicity against human CEM cells assessed as late apoptotic/necrotic cells at 120 uM after 24 hrs by Annexin-V-FITC and porpidium iodide staining based flow cytometry; format: functional; how it was run: as §2
CCRF-CEM [9] = test: Cytotoxicity against human CEM cells assessed as early apoptotic cells at 120 uM after 24 hrs by Annexin-V-FITC and porpidium iodide staining based flow cytometry; format: functional; how it was run: as §2
[10] = Homo sapiens, CCRF-CEM, 48 h, read-out: IC50
[11] = Homo sapiens, MCF7, 48 h, read-out: IC50
[12] = Homo sapiens, MCF-12A, 48 h, read-out: IC50

In the case of `COC(=O)C[C@H](O)[C@@H]1O[C@@H](c2ccccc2)[C@@H](O)[C@@H]1O`, the inhibition at 250 µM (MCF7 [1]) is reported as less than 50%, the cytotoxicity at 48 h, 250 µM [2] is reported as less than 50% and the IC50 (CCRF-CEM [3]; ccrf-cem) is reported as “Not Active”. For the same compound, the IC50 (MCF7 [4]; mcf7) was “Not Active”, the inhibition at 250 µM (CCRF-CEM [5]) was less than 50% and the IC50 ([6]; mcf-12a) was “Not Active”.
In the case of `O=C1C[C@@H](O)[C@@H]2O[C@H](c3ccccc3)[C@@H](O)[C@@H]2O1`, the Inhibition (MCF7 [1]; mcf7) is reported as less than 50%, the cytotoxicity at 48 h, 250 µM [2] is reported as less than 50% and the IC50 (CCRF-CEM [3]; ccrf-cem) is reported as “Not Active”. The IC50 (MCF7 [4]; mcf7) was “Not Active”, the inhibition at 250 µM (CCRF-CEM [5]) was less than 50% and the IC50 ([6]; mcf-12a) was “Not Active”.
With `COC(=O)C[C@H](O)[C@H]1O[C@@H](c2ccccc2)[C@H](O)[C@H]1O` the inhibition at 250 µM (MCF7 [1]) was less than 50%, the cytotoxicity at 48 h, 250 µM [2] was less than 50% and the IC50 (CCRF-CEM [3]; ccrf-cem) was “Not Active”. For the same compound, the IC50 (MCF7 [4]; mcf7) was “Not Active”, the inhibition at 250 µM (CCRF-CEM [5]) was less than 50% and the IC50 ([6]; mcf-12a) was “Not Active”.
In the case of `COC(=O)C[C@H](O)[C@@H]1O[C@@H](c2ccccc2)[C@H](O)[C@@H]1O`, the inhibition at 250 µM (MCF7 [1]) is reported as less than 50%, the cytotoxicity at 48 h, 250 µM [2] is reported as less than 50% and the IC50 (CCRF-CEM [3]; ccrf-cem) is reported as “Not Active”. The IC50 (MCF7 [4]; mcf7) was “Not Active”, the inhibition at 250 µM (CCRF-CEM [5]) was less than 50% and the IC50 ([6]; mcf-12a) was “Not Active”.
With `COC(=O)C[C@@H](O)[C@@H]1O[C@H](c2ccccc2)[C@@H](O)[C@@H]1O` (mixture of isomers) the inhibition at 250 µM (MCF7 [1]) was less than 50%, the cytotoxicity at 48 h, 250 µM [2] was less than 50% and the IC50 (CCRF-CEM [3]; ccrf-cem) was “Not Active”. For the same compound, the IC50 (MCF7 [4]; mcf7) was “Not Active”, the inhibition at 250 µM (CCRF-CEM [5]) was less than 50% and the IC50 ([6]; mcf-12a) was “Not Active”.
Compound `O=C1C=C[C@@H]2O[C@H](c3ccccc3)[C@@H](O)[C@@H]2O1` [ALTHOLACTONE] has a viability at 120 µM (CCRF-CEM [7]) of 19%, an IC50 (CCRF-CEM [3]; [10]) of 19 µM and an IC50 (MCF7 [4]; [11]) of 124 µM. It also gave an Activity (CCRF-CEM [8]) of 19%, an Activity (CCRF-CEM [9]) of 33% and an IC50 [6, 12] of 120 µM.
`O=C1C=C[C@H]2O[C@@H](c3ccccc3)[C@H](O)[C@H]2O1` [ENT-ALTHOLACTONE] showed a viability at 120 µM (CCRF-CEM [7]) of 19%, an IC50 (CCRF-CEM [3]; [10]) of 24 µM and an IC50 (MCF7 [4]; [11]) of 100 µM. For the same compound, the Activity (CCRF-CEM [8]) was 40%, the Activity (CCRF-CEM [9]) was 10% and the IC50 [6, 12] was 110 µM.
